Reference: article PMC3149845 (The Journal of neuroscience : the official journal of the …, 2011)

Molecular target: T1, smTas1R2/hTas1R3 (Saimiri sciureus, UniProt A3QP08)
T1 sequence (A3QP08 20-834): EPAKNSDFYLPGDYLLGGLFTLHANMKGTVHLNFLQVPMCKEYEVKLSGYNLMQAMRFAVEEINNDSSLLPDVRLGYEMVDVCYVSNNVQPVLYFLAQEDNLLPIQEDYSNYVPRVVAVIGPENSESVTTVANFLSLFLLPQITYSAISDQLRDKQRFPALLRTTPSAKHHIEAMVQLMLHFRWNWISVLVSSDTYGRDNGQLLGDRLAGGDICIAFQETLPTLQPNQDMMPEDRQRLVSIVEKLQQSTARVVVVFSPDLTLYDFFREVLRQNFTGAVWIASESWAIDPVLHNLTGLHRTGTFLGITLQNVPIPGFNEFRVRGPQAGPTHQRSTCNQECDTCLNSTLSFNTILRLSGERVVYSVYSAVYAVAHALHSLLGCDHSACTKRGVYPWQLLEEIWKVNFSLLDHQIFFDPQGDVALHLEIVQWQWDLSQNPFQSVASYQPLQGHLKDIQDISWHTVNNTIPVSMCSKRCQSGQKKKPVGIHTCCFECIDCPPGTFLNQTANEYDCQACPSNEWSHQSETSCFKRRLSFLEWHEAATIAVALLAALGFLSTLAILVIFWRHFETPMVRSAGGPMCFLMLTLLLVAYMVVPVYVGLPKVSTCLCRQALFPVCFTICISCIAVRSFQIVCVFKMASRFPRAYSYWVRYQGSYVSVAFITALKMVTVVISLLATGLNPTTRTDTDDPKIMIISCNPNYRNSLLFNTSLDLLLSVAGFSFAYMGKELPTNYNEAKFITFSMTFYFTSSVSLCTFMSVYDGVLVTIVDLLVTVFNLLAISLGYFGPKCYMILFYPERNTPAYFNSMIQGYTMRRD
T1 sequence (Q7RTX0 21-852 partner): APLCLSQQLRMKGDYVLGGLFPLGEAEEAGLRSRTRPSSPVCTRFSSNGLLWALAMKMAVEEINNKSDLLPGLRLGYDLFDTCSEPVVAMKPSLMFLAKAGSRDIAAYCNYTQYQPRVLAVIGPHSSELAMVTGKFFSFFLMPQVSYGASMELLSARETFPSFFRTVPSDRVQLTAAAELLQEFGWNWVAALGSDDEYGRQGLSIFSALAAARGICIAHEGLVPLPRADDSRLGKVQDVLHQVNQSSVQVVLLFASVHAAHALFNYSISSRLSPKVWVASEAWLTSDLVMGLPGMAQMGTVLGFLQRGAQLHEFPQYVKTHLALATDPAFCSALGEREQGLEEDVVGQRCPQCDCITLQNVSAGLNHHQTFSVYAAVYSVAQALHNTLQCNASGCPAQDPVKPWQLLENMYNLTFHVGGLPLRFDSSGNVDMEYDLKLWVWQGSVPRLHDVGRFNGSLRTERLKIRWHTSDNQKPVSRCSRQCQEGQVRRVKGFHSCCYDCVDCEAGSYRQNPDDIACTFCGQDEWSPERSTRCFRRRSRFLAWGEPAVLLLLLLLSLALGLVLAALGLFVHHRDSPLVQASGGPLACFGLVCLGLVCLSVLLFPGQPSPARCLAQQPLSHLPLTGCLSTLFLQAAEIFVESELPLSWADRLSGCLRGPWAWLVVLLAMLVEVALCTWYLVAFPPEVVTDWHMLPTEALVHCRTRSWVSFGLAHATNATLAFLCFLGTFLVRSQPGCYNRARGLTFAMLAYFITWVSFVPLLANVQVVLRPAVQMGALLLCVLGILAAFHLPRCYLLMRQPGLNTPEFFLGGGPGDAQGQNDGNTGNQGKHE
Assay: Ca2+ mobilization, mismatched receptor
Format: cell-based, human/squirrel monkey
Conditions: aspartame 10mM, neotame 1mM, sucralose 2 mM, D-tryptophan 5mM, sucrose 150mM
In short: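 HEK293E cells grown at 37°C in Opti-MEM with 5% FBS and seeded at 50,000/well. Cells co-lipofected with Tas1R plasmids and Gα16-gust44 (0.06 μg each per well); medium changed at 20 h, assayed 24 h later. Cells loaded 1 h with Fluo-4 AM in HEPES-buffered HBSS. Tastant added at 30 s; fluorescence (ex 488/em 525 nm) read every 2 s for 150 s more. ΔF/F normalised to human receptor maximal sucralose response; mean ± SEM, three independent experiments.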

SMILES: OC[C@H]1O[C@H](O[C@]2(CCl)O[C@H](CCl)[C@@H](O)[C@@H]2O)[C@H](O)[C@@H](O)[C@H]1Cl [sucralose]
- calcium response to sweetener: remained intact or reduced
